The term CC50 denotes the concentration giving 50% cytotoxicity. The term EC50 denotes the concentration that produces a half-maximal response.

Activity calls are given as the source filed them. Some results are limits rather than exact numbers.

Tested on in one data set: not listed separately
Kind of data set: Cytotoxicity against MDBK cells after 48 to 96 hrs by MTT assay. The note with it: cattle, mdbk. The format is cell-based, Bos taurus. In outline:
(§1)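 Mock-infected cells in maintenance medium, MDBK at 6 × 10^5 and BHK at 1 × 10^6 cells/mL initial density, with or without serial compound dilutions. Run in parallel with antiviral assays. Viability by MTT after 48–96 h at 37 °C, 5% CO2. CC50 = concentration reducing viability 50%.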
The molecule `Fc1ccc(F)c(/N=N/c2ccc(NC[C@@H]3CCCN4CCCC[C@H]34)c3c2CCCC3)c1` displayed a half-maximal cytotoxic concentration (CC50) of 64 µM.

In the case of `CN(C)CCCN(/N=N/c1ccc([N+](=O)[O-])cc1)c1ccccc1`, the midpoint of cytotoxicity, the CC50, lay at 39 µM.

The molecule `CN(Cc1ccccc1)/N=N/c1ccccc1` yielded a CC50 greater than 100 µM.

In the case of `FC(F)(F)c1cccc(N(C[C@@H]2CCCN3CCCC[C@H]23)/N=N/c2ccccc2)c1`, the CC50 turned out to be 22 µM.

With `CN(C)CCCNc1ccc(/N=N/c2ccc([N+](=O)[O-])cc2)cc1`, the CC50 was greater than 100 µM.

The next data set has as its system Yellow fever virus. Kind of data set: Antiviral activity against Yellow fever virus infected in BHK-21 cells assessed as inhibition of virus-induced cytopathicity after 3 to 4 days by MTT assay.
Details: not given
Format: functional, organism-based. In general terms: Damage to the host cells serves as the signal in cytopathic effect assays.
For `Fc1ccc(F)c(/N=N/c2ccc(NC[C@@H]3CCCN4CCCC[C@H]34)c3c2CCCC3)c1`, the EC50 was greater than 38 µM.

As for `CN(C)CCCN(/N=N/c1ccc([N+](=O)[O-])cc1)c1ccccc1`, the EC50 was no less than 36 µM.

For `CN(Cc1ccccc1)/N=N/c1ccccc1`, the concentration for a half-maximal effect (EC50) was greater than 100 µM.

With `FC(F)(F)c1cccc(N(C[C@@H]2CCCN3CCCC[C@H]23)/N=N/c2ccccc2)c1`, the EC50 was found to be 23 µM.

Take `CN(C)CCCNc1ccc(/N=N/c2ccc([N+](=O)[O-])cc2)cc1`: the EC50 was greater than 100 µM.

Tested on in another data set: not listed separately
Kind of data set: Cytotoxicity against hamster BHK21 cells assessed as reduction in cell viability after 48 to 96 hrs by MTT assay. Format: cell-based, Mesocricetus auratus, BHK-21. The settings on record: bhk-21. In outline:
as §1
(In general: Tetrazolium dyes change colour on reduction, which living cells bring about.)
Regarding `Fc1ccc(F)c(/N=N/c2ccc(NC[C@@H]3CCCN4CCCC[C@H]34)c3c2CCCC3)c1`, the CC50 is 38 µM.

Consider `CN(C)CCCN(/N=N/c1ccc([N+](=O)[O-])cc1)c1ccccc1`, for which the CC50 turned out to be 36 µM.

As to `CN(Cc1ccccc1)/N=N/c1ccccc1`, the CC50 is greater than 100 µM.

With `FC(F)(F)c1cccc(N(C[C@@H]2CCCN3CCCC[C@H]23)/N=N/c2ccccc2)c1`, the CC50 was determined as 40 µM.

In the case of `CN(C)CCCNc1ccc(/N=N/c2ccc([N+](=O)[O-])cc2)cc1`, the CC50 is greater than 100 µM.

Another data set relates to Respiratory syncytial virus. Briefly: Antiviral activity against Respiratory syncytial virus A2 infected in Vero-76 cells after 5 days by plaque reduction assay. The format is functional, organism-based. The note with it: human respiratory syncytial virus, A2, Vero 76, 120 h. A general note: Plaques are areas of infected cells; plaque reduction assays count them against a control.
The molecule `Fc1ccc(F)c(/N=N/c2ccc(NC[C@@H]3CCCN4CCCC[C@H]34)c3c2CCCC3)c1` returned an EC50 greater than 80 µM.

The molecule `CN(C)CCCN(/N=N/c1ccc([N+](=O)[O-])cc1)c1ccccc1` yielded an EC50 greater than 40 µM.

`CN(Cc1ccccc1)/N=N/c1ccccc1` came in with an EC50 greater than 100 µM.

Turning to `FC(F)(F)c1cccc(N(C[C@@H]2CCCN3CCCC[C@H]23)/N=N/c2ccccc2)c1`, the EC50 was greater than 75 µM.

In the case of `CN(C)CCCNc1ccc(/N=N/c2ccc([N+](=O)[O-])cc2)cc1`, the EC50 is greater than 60 µM.

The test system of another data set is MT4. Briefly: Cytotoxicity against human MT4 cells after 96 hrs by MTT assay. Format: cell-based. The settings on record: mt4, 96 h. The method, boiled down: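 Exponentially growing mock-infected MT-4 seeded at 1 × 10^5 cells/mL in RPMI-1640 with 10% FCS, penicillin and streptomycin. Incubated with or without serial compound dilutions at 37 °C, 5% CO2. Viability by MTT after 96 h. CC50 = concentration reducing viability 50%.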
Take `Fc1ccc(F)c(/N=N/c2ccc(NC[C@@H]3CCCN4CCCC[C@H]34)c3c2CCCC3)c1`: the midpoint of cytotoxicity, the CC50, lay at 40 µM.

As for `CN(C)CCCN(/N=N/c1ccc([N+](=O)[O-])cc1)c1ccccc1`, the CC50 is 20 µM.

Consider `CN(Cc1ccccc1)/N=N/c1ccccc1`, for which the CC50 is no less than 100 µM.

`FC(F)(F)c1cccc(N(C[C@@H]2CCCN3CCCC[C@H]23)/N=N/c2ccccc2)c1` returned a CC50 of 17 µM.

`CN(C)CCCNc1ccc(/N=N/c2ccc([N+](=O)[O-])cc2)cc1` gave a CC50 of 19 µM.

In the next data set the test system is Mammalian orthoreovirus 1. Kind of data set: Antiviral activity against Reovirus-1 infected in BHK-21 cells assessed as inhibition of virus-induced cytopathicity after 3 to 4 days by MTT assay. Format: functional, organism-based. The settings on record: Mammalian orthoreovirus 1, BHK-21. The method, boiled down:
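BHK-21 cells seeded at 5 × 10^4 cells/well, grown overnight to confluent monolayers at 37 °C in 5% CO2, then infected at m.o.i. 0.01 in serum-free medium. One hour later, MEM Earle's with 1% final inactivated FCS added, with or without serial compound dilutions. Viability read by MTT after 3–4 days at 37 °C. EC50 is the concentration giving 50% protection from cytopathogenicity.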
Take `Fc1ccc(F)c(/N=N/c2ccc(NC[C@@H]3CCCN4CCCC[C@H]34)c3c2CCCC3)c1`: the EC50 was greater than 38 µM.

Regarding `CN(C)CCCN(/N=N/c1ccc([N+](=O)[O-])cc1)c1ccccc1`, the EC50 is greater than 36 µM.

As for `CN(Cc1ccccc1)/N=N/c1ccccc1`, the EC50 is greater than 100 µM.

Regarding `FC(F)(F)c1cccc(N(C[C@@H]2CCCN3CCCC[C@H]23)/N=N/c2ccccc2)c1`, the EC50 is greater than 40 µM.

Consider `CN(C)CCCNc1ccc(/N=N/c2ccc([N+](=O)[O-])cc2)cc1`, for which the EC50 is greater than 100 µM.

Another data set concerns Vesicular stomatitis virus. Kind of data set: Antiviral activity against Vesicular stomatitis virus after 2 days by plaque reduction assay.
Details: not given
The format is functional, organism-based.
In the case of `Fc1ccc(F)c(/N=N/c2ccc(NC[C@@H]3CCCN4CCCC[C@H]34)c3c2CCCC3)c1`, the result was inactive.

For `CN(C)CCCN(/N=N/c1ccc([N+](=O)[O-])cc1)c1ccccc1`, the outcome was inactive.

As to `CN(Cc1ccccc1)/N=N/c1ccccc1`, the result was inactive.

For the molecule `FC(F)(F)c1cccc(N(C[C@@H]2CCCN3CCCC[C@H]23)/N=N/c2ccccc2)c1`, the outcome was inactive.

With `CN(C)CCCNc1ccc(/N=N/c2ccc([N+](=O)[O-])cc2)cc1`, the outcome was inactive.

Another data set deals with Poliovirus 1. Kind of data set: Antiviral activity against Human poliovirus 1 strain Sabin after 2 days by plaque reduction assay. Format: functional.
Details: not given
`Fc1ccc(F)c(/N=N/c2ccc(NC[C@@H]3CCCN4CCCC[C@H]34)c3c2CCCC3)c1`: the result was inactive.

Consider `CN(C)CCCNc1ccc(/N=N/c2ccc([N+](=O)[O-])cc2)cc1`, for which the result was inactive.

Still in this data set, the particulars now being: Enterovirus C, 48 h.
In the case of `CN(C)CCCN(/N=N/c1ccc([N+](=O)[O-])cc1)c1ccccc1`, the EC50 is greater than 40 µM.

On to `CN(Cc1ccccc1)/N=N/c1ccccc1`, for which the EC50 is greater than 100 µM.

Consider `FC(F)(F)c1cccc(N(C[C@@H]2CCCN3CCCC[C@H]23)/N=N/c2ccccc2)c1`, for which the EC50 is greater than 75 µM.

For the next data set, the system named is Bovine viral diarrhea virus 1. Briefly: Antiviral activity against Bovine viral diarrhea virus infected in MDBK cells assessed as inhibition of virus-induced cytopathicity after 3 to 4 days by MTT assay. Format: functional, organism-based. The settings on record: Bovine viral diarrhea virus isolates and strains.
Regarding `Fc1ccc(F)c(/N=N/c2ccc(NC[C@@H]3CCCN4CCCC[C@H]34)c3c2CCCC3)c1`, the EC50 is greater than 64 µM.

In the case of `CN(C)CCCN(/N=N/c1ccc([N+](=O)[O-])cc1)c1ccccc1`, the EC50 is no less than 39 µM.

For `CN(Cc1ccccc1)/N=N/c1ccccc1`, the EC50 was greater than 100 µM.

Take `FC(F)(F)c1cccc(N(C[C@@H]2CCCN3CCCC[C@H]23)/N=N/c2ccccc2)c1`: the EC50 is greater than 22 µM.

Take `CN(C)CCCNc1ccc(/N=N/c2ccc([N+](=O)[O-])cc2)cc1`: the EC50 is greater than 100 µM.

Another data set has as its system Human alphaherpesvirus 1. Briefly: Antiviral activity against HSV1 infected in Vero-76 cells after 3 days by plaque reduction assay. The format is functional, organism-based. The note with it: Human alphaherpesvirus 1, Vero 76, 72 h.
The molecule `Fc1ccc(F)c(/N=N/c2ccc(NC[C@@H]3CCCN4CCCC[C@H]34)c3c2CCCC3)c1` gave an EC50 greater than 80 µM.

`CN(C)CCCN(/N=N/c1ccc([N+](=O)[O-])cc1)c1ccccc1` came in with an EC50 greater than 40 µM.

The molecule `CN(Cc1ccccc1)/N=N/c1ccccc1` yielded an EC50 greater than 100 µM.

As for `FC(F)(F)c1cccc(N(C[C@@H]2CCCN3CCCC[C@H]23)/N=N/c2ccccc2)c1`, the EC50 was greater than 75 µM.

Take `CN(C)CCCNc1ccc(/N=N/c2ccc([N+](=O)[O-])cc2)cc1`: the EC50 was greater than 60 µM.

The next data set has as its system Vero. Kind of data set: Cytotoxicity against african green monkey Vero 76 cells by crystal violet staining. Format: cell-based. The note with it: chlorocebus sabaeus, vero. The method, boiled down:
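Mock-infected Vero 76 seeded at 4 × 10^5 cells/mL, run in parallel with plaque assays, with or without serial compound dilutions. Cell number of monolayers determined by crystal violet staining. CC50 = concentration reducing viable cell number 50%.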
`Fc1ccc(F)c(/N=N/c2ccc(NC[C@@H]3CCCN4CCCC[C@H]34)c3c2CCCC3)c1` showed a CC50 of 80 µM.

In turn, `CN(C)CCCN(/N=N/c1ccc([N+](=O)[O-])cc1)c1ccccc1` came in with a CC50 of 40 µM.

Molecule `CN(Cc1ccccc1)/N=N/c1ccccc1` displayed a CC50 of no less than 100 µM.

On to `FC(F)(F)c1cccc(N(C[C@@H]2CCCN3CCCC[C@H]23)/N=N/c2ccccc2)c1`, for which the CC50 was 75 µM.

For the molecule `CN(C)CCCNc1ccc(/N=N/c2ccc([N+](=O)[O-])cc2)cc1`, the CC50 amounted to 60 µM.

Another data set deals with Vaccinia virus. Briefly: Antiviral activity against Vaccinia virus after 3 days by plaque reduction assay. Format: functional, organism-based. The settings on record: Orthopoxvirus vaccinia.
As for `Fc1ccc(F)c(/N=N/c2ccc(NC[C@@H]3CCCN4CCCC[C@H]34)c3c2CCCC3)c1`, the outcome was inactive.

With `CN(C)CCCN(/N=N/c1ccc([N+](=O)[O-])cc1)c1ccccc1`, the outcome was inactive.

With `CN(Cc1ccccc1)/N=N/c1ccccc1`, the outcome was inactive.

Take `FC(F)(F)c1cccc(N(C[C@@H]2CCCN3CCCC[C@H]23)/N=N/c2ccccc2)c1`: the result was inactive.

With `CN(C)CCCNc1ccc(/N=N/c2ccc([N+](=O)[O-])cc2)cc1`, the result was inactive.

The test system of another data set is Human immunodeficiency virus 1. Kind of data set: Antiviral activity against HIV1 infected in human MT4 cells assessed as inhibition of virus-induced cytopathicity after 4 days by MTT assay. The format is functional, organism-based.
Details: not given
Regarding `Fc1ccc(F)c(/N=N/c2ccc(NC[C@@H]3CCCN4CCCC[C@H]34)c3c2CCCC3)c1`, the inhibition result is “inactive”.

On to `CN(C)CCCN(/N=N/c1ccc([N+](=O)[O-])cc1)c1ccccc1`, for which the inhibition result is “inactive”.

As to `CN(Cc1ccccc1)/N=N/c1ccccc1`, the inhibition entry was “inactive”.

Regarding `FC(F)(F)c1cccc(N(C[C@@H]2CCCN3CCCC[C@H]23)/N=N/c2ccccc2)c1`, the inhibition result was “inactive”.

With `CN(C)CCCNc1ccc(/N=N/c2ccc([N+](=O)[O-])cc2)cc1`, the inhibition entry is “inactive”.

The test system of another data set is Coxsackievirus B2. Briefly: Antiviral activity against Coxsackie virus type B2 virus infected in african green monkey Vero-76 cells after 3 days by plaque reduction assay. The format is functional, organism-based. The settings on record: Enterovirus B, Vero 76, 72 h. In outline: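 Vero 76 cells seeded at 2 × 10^5 cells/well, grown overnight to confluence at 37 °C in 5% CO2, then infected at 50–100 PFU/well. Unadsorbed virus removed. Overlay of DMEM with 1% inactivated FCS and 0.75% methylcellulose, with or without serial compound dilutions. After 3 days at 37 °C, fixed and stained with crystal violet in PBS/50% ethanol; plaques counted. EC50 is the concentration reducing plaque number by 50%.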
As for `Fc1ccc(F)c(/N=N/c2ccc(NC[C@@H]3CCCN4CCCC[C@H]34)c3c2CCCC3)c1`, the EC50 is greater than 80 µM.

With `CN(C)CCCN(/N=N/c1ccc([N+](=O)[O-])cc1)c1ccccc1`, the EC50 was greater than 40 µM.

The molecule `CN(Cc1ccccc1)/N=N/c1ccccc1` showed an EC50 greater than 100 µM.

Molecule `FC(F)(F)c1cccc(N(C[C@@H]2CCCN3CCCC[C@H]23)/N=N/c2ccccc2)c1` had an EC50 greater than 75 µM.

Take `CN(C)CCCNc1ccc(/N=N/c2ccc([N+](=O)[O-])cc2)cc1`: the EC50 was greater than 60 µM.

The values are drawn from ChEMBL document CHEMBL1154067, “Antiviral and cytotoxic activities of aminoarylazo compounds and aryltriazene derivatives” (Bioorg Med Chem, 2009).
